The record followed here is ChEMBL document CHEMBL5046323, “Discovery of Phospholipase D Inhibitors with Improved Drug-like Properties and Central Nervous System Penetrance” (ACS Med Chem Lett, 2022).

In one data set the target is T1, Phospholipase D1 (Homo sapiens, UniProt Q13393).
T1 sequence (Q13393 whole entry): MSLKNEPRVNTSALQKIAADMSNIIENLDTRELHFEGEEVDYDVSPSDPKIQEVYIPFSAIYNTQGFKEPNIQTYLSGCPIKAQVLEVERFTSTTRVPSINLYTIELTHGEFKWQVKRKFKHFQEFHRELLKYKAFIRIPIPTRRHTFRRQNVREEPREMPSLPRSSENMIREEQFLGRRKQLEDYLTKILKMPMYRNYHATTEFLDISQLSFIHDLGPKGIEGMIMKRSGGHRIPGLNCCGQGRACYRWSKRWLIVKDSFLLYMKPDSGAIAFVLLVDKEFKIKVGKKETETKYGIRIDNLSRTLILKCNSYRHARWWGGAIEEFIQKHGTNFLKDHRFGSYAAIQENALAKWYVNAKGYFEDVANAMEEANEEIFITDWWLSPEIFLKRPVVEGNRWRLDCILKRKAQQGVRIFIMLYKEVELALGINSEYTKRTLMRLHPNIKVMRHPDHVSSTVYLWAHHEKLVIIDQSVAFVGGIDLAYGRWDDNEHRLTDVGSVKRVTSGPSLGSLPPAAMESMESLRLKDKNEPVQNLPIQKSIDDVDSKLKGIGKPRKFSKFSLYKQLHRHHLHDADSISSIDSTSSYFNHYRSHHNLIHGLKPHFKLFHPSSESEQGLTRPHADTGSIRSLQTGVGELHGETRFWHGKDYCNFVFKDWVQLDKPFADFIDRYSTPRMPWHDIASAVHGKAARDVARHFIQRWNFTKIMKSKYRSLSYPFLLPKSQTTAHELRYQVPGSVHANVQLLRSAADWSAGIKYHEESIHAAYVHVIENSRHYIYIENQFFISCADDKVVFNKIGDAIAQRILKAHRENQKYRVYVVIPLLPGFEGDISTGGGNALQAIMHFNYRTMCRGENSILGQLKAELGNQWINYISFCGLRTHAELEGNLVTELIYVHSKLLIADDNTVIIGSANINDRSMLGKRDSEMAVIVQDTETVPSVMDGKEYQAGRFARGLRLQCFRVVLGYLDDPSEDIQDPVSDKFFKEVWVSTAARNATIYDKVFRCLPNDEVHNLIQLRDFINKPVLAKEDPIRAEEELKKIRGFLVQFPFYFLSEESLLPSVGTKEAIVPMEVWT
Nature of the data set: Inhibition of PLD1 (unknown origin) expressed in human HEK cells by immunoprecipitation assay. Type of data set: cell-based.

A further data set has as its target Phospholipase D2 (Homo sapiens, UniProt O14939). Kind of data set: Inhibition of PLD2 (unknown origin) expressed in human HEK cells by immunoprecipitation. Type of data set: cell-based. The method, boiled down:
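PLD1 or PLD2 immunoprecipitated from HEK-293 cell lysates and captured on plate with an antibody (ELISA format); 08:0 phosphatidylcholine substrate; released choline detected by Amplex Red readout.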

Data set [1] can be described thus: Microsomal stability in human liver microsomes assessed as intrinsic clearance. The conditions noted are these: read-out: CLH. Type of data set: ADME, Microsome. An outline of the steps: (§1)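 Intrinsic clearance (CLint) determined in rat or human liver microsomes.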
(Liver microsomes are a subcellular fraction often used to study metabolism.)

Data set [2] can be described thus: Microsomal stability in rat liver microsomes assessed as intrinsic clearance. Type of data set: ADME, Microsome. The conditions noted are these: read-out: CLH. An outline of the steps: as §1
The test system of another data set is MDR1 (P-gp). Kind of data set: Efflux ratio of apparent permeability from basolateral to apical side over apical to basolateral side in dog MDCK-MDR1 cells. Type of data set: ADME, cell-based, Canis lupus familiaris. An outline of the steps: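 Efflux ratio calculated as Papp(B–A)/Papp(A–B) across MDR1-transfected MDCK monolayers.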
Data set [3] is described as follows: Kinetic solubility of compound at pH 6.8. The conditions noted are these: buffer, read-out: Kinetic_solubility. Type of data set: physicochemical. The method, boiled down:
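Kinetic solubility measured at pH 6.8.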

A short description of data set [4]: Clearance in iv dosed rat administered as cassette dose. Type of data set: ADME, organism-based. The conditions noted are these: in vivo. The method, boiled down: (§2)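 Rat IV clearance from cassette dosing; unbound clearance calculated as CL/fu.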
A short description of data set [5]: Unbound clearance in iv dosed rat administered as cassette dose. The note with it: in vivo. Type of data set: ADME, organism-based. An outline of the steps:
as §2

Data set [6] concerns the target Phospholipase D1 (Homo sapiens) (UniProt Q13393). Kind of data set: Inhibition of PLD1 in human Calu-1 cells assessed as reduction in d9-phosphobutanol formation by mass spectrometry-based transphosphatidylation assay.
A further data set deals with BCRP. Nature of the data set: Efflux ratio of apparent permeability from basolateral to apical side over apical to basolateral side in dog MDCK-BCRP cells. Type of data set: ADME, cell-based, Canis lupus familiaris.

≈ marks a conversion by molar mass, not a printed value.

Sequence of Phospholipase D2 (O14939 whole entry): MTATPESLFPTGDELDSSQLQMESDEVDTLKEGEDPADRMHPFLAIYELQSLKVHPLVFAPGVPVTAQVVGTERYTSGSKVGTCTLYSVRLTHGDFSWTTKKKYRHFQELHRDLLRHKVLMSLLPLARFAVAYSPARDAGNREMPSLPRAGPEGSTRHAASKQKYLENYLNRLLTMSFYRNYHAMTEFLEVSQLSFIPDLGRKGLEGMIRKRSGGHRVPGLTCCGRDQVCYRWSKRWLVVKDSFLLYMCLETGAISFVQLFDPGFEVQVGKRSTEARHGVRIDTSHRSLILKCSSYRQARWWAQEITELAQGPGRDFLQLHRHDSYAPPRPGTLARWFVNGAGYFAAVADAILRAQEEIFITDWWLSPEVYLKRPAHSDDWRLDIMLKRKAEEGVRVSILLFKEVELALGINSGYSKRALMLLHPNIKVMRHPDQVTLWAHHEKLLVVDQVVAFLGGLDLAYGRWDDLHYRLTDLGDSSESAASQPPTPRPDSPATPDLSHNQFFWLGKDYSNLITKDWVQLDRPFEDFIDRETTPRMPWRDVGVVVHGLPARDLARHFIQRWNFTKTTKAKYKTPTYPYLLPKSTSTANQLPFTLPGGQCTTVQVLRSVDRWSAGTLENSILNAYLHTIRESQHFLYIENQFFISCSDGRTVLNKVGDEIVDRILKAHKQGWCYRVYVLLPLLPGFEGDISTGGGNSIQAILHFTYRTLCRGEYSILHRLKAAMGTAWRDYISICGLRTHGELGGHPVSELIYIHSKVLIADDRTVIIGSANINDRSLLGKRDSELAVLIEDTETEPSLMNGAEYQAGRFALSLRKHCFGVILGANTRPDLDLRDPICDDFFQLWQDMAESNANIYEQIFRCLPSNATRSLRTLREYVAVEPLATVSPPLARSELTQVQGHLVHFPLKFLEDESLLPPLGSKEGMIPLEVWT

`C[C@@H](CN1CCC2(CC1)OC(=O)NC[C@H]2c1cccc(F)c1)NC(=O)c1ccc(F)cc1`: the figures for the half-inhibitory concentration (IC50) (at Phospholipase D1; at Phospholipase D2; in data set [6]) were 22 nM, 64 nM and 2 nM, respectively. Further, the CLint scaled is 38 mL/min/kg in data set [1] and 394 mL/min/kg in data set [2]. Moreover, the efflux ratio (in general, the permeability from basolateral to apical divided by that in the opposite direction, in the common usage) in the data set with MDR1 (P-gp) is 12. Also, the solubility kinetic in [3] stood at 61 µg/mL (≈ 138 µM). Moreover, the clearance (usually the rate of elimination divided by the concentration) in data set [4] amounted to 119 mL/min/kg. In [5], the CL free turned out to be 308 mL/min/kg.

For `C[C@@H](C(=O)N1CCC(F)(F)C1)N1CCC(n2c(=O)[nH]c3ccccc32)CC1`, the IC50 (in general, the midpoint of a concentration-inhibition curve) came to 170 nM against Phospholipase D1, 2900 nM against Phospholipase D2 and 1200 nM in data set [6]. The CLint scaled in data set [1] is 10 mL/min/kg; in [2], above 300 mL/min/kg. Moreover, the efflux ratio in the data set on MDR1 (P-gp) is 2.5; with BCRP, 1.2. In addition, the clearance in [4] came to 34 mL/min/kg. This compound had a CL free in data set [5] of 192 mL/min/kg.

Regarding `C[C@H]1CN(C(=O)[C@H](C)N2CCC(n3c(=O)[nH]c4ccccc43)CC2)CCN1`, the IC50 was 76 nM on Phospholipase D1, 1100 nM against Phospholipase D2 and 160 nM in data set [6]. The CLint scaled in [1] is below 5 mL/min/kg; in data set [2], below 10 mL/min/kg. The efflux ratio was 5.5 in the data set on MDR1 (P-gp) and 2.3 in the data set with BCRP. In addition, the clearance in [4] amounted to 39 mL/min/kg. This compound also gave a CL free in data set [5] of 73 mL/min/kg.

For the compound `C[C@@H](C(=O)N1CCOCC1)N1CCC(n2c(=O)[nH]c3ccccc32)CC1`, the IC50 against Phospholipase D1 is 380 nM; against Phospholipase D2, above 10000 nM; in [6] it was 560 nM. Also, the CLint scaled in data set [1] is below 5 mL/min/kg; in data set [2] it was 162 mL/min/kg. The values for the efflux ratio in the data set with MDR1 (P-gp) and in the data set with BCRP were 36 and 1.5, respectively. In [4], this compound returned a clearance of 13 mL/min/kg.
